Key:
[1] = ABTS+ radical scavenging; settings: compared with parent nialamide
Summary of the method: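 ABTS radical cation formed by mixing 7 mM ABTS in ethanol with 2.4 mM potassium persulfate and holding it in the dark at 25 °C for 24 h. The solution is added to test compound at several concentrations, mixed for 30 sec, then incubated for 30 min at 25 °C. Scavenging % = [1-(A2/A1)]x100, where A1 is the blank without sample. (+)-Catechin is the positive control; n=3.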

[2] = tested on: IL-6; test: LPS-stimulated IL-6 production; format: cell-based, murine; settings: LPS-stimulated RAW 264.7; compared with nialamide
Summary of the method: (§1)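 Seeding is 1x10^5 cells/well in DMEM with 10% FBS, followed by 24 h culture. Cells receive test compound for 1 h before LPS stimulation for 24 h (RAW 264.7: 0.1 µg/ml LPS; DH82: 2 µg/ml LPS). TNF-α, IL-6 and IL-10 in the culture medium are quantified by ELISA kits; n=3.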

[3] = tested on: NF-κB; test: Western blot NF-κB phosphorylation, RAW 264.7; format: cell-based, murine; settings: RAW 264.7 cells
Summary of the method: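 RAW 264.7 cells (2x10^5/well) are pretreated with test compound for 1 h, then stimulated with 0.1 µg/ml LPS for 24 h. RIPA lysates (40 µg) are separated on 10% SDS-PAGE and blotted to PVDF. Blots are probed overnight at 4 °C with anti-p-p65, p65, p-IκB and IκB (1:1,000), followed by HRP secondary and ECL detection. GAPDH is the loading control; three independent experiments.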

[4] = tested on: NO production in LPS-stimulated RAW 264.7 cells; test: LPS-stimulated NO production; format: cell-based, murine; settings: Mus musculus, RAW264.7, 24 h, read-out: IC50 of NO, LPS (0.1 µg/ml)-stimulated RAW 264.7 cells, 24 h
Summary of the method: (§2)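 Macrophages are grown in DMEM with 10% FBS at 37 °C and 5% CO2, seeded at 1x10^5 cells/well and cultured for 24 h. They are pretreated with test compound for 1 h, then given LPS for 24 h (RAW 264.7: 0.1 µg/ml; DH82: 2 µg/ml). Medium NO is measured by Griess reagent against a standard curve; supernatant PGE2 is measured by ELISA. Done at least in triplicate.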

[5] = tested on: PGE2 production in LPS-stimulated RAW 264.7 cells; test: LPS-stimulated PGE2 production; format: cell-based, murine; settings: Mus musculus, RAW264.7, 24 h, read-out: IC50 of PGE2, LPS (0.1 µg/ml)-stimulated RAW 264.7 cells, 24 h
Summary of the method: as §2

[6] = tested on: COX-2; test: Western blot COX-2 protein expression, DH82; format: cell-based, canine; settings: LPS-stimulated DH82; compared with nialamide
Summary of the method: (§3)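 Cells (2x10^5/well) are cultured for 24 h and pretreated with test compound for 1 h. LPS follows for 24 h (RAW 264.7: 0.1 µg/ml; DH82: 2 µg/ml). RIPA lysates (40 µg protein, BCA-quantified) are run on 10% SDS-PAGE and transferred to PVDF. Membranes are blocked in 5% milk, probed overnight at 4 °C with anti-iNOS and anti-COX-2 (1:1,000; canine-specific antibodies for DH82), then HRP secondary (1:3,000) for 2 h. Detection is ECL; densitometry uses GAPDH as the internal control; n=3.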

[7] = DPPH radical scavenging; settings: compared with parent nialamide; 50 to 200 µM
Summary of the method: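 DPPH (200 µM in EtOH) is mixed 1:2 by volume with test compound solutions (50 to 200 µM in 70% EtOH). The mixture is incubated at 30 °C in the dark for 15 min, and the drop in absorbance at 517 nm is read. Scavenging % = [1-(A2/A1)]x100, where A1 is the blank without sample. (+)-Catechin is the positive control; n=3.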

[8] = MTT cell viability, RAW 264.7 macrophages; format: cell-based, murine; settings: mouse
Summary of the method: (§4)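 Cells are seeded at 1x10^5 cells/well, cultured for 24 h, then exposed to test compound at various concentrations for a further 24 h. MTT is added, formazan is dissolved in DMSO and absorbance is read at 570 nm. The tabulated viability is at 200 µM. Done at least in triplicate.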

[9] = tested on: ROS production in LPS-activated RAW 264.7 macrophages; test: Intracellular ROS; format: cell-based, murine; settings: LPS 0.1 µg/ml, 50 to 200 µM, DCFH-DA
[10] = MTT cell viability, DH82 macrophages; format: cell-based, canine; settings: dog
Summary of the method: as §4

[11] = tested on: TNF-α; test: LPS-stimulated TNF-α production; format: cell-based, murine; settings: LPS-stimulated RAW 264.7; compared with nialamide
Summary of the method: as §1

[12] = tested on: iNOS; test: Western blot iNOS protein expression, RAW 264.7; format: cell-based, murine; settings: LPS-stimulated RAW 264.7; compared with nialamide
Summary of the method: as §3

[13] = tested on: iNOS; test: Western blot iNOS protein expression, DH82; format: cell-based, canine; settings: LPS-stimulated DH82; compared with nialamide
Summary of the method: as §3

[14] = tested on: COX-2; test: Western blot COX-2 protein expression, RAW 264.7; format: cell-based, murine; settings: LPS-stimulated RAW 264.7; compared with nialamide
Summary of the method: as §3

[15] = tested on: IL-10; test: LPS-stimulated IL-10 production; format: cell-based, murine; settings: LPS-stimulated RAW 264.7; compared with nialamide
Summary of the method: as §1

[16] = tested on: Mycobacterium tuberculosis; settings: at low concentrations; cited from earlier work

| Compound | ABTS+ scavenging activity [1] | IL-6 production [2] | LPS-stimulated phosphorylation of NF-κB [3] | IC50 [4] | IC50 [5] | COX-2 protein expression [6] | DPPH radical scavenging activity [7] | viability at 24 h, 200 µM [8] | ROS production [9] | viability at 24 h, 200 µM [10] | TNF-α production [11] | iNOS protein expression [12] | iNOS protein expression [13] | COX-2 protein expression [14] | IL-10 production [15] | inhibition of Mycobacterium tuberculosis [16] |
| --- | --- | --- | --- | --- | --- | --- | --- | --- | --- | --- | --- | --- | --- | --- | --- | --- |
| O=C(CCO)NCc1ccccc1 [Compound 5, 3-hydroxy-N-benzylpropanamide] | enhancement | potent dose-dependent suppression | dose-dependent inhibition | 63.5 ± 0.8 µM | 55.4 ± 0.7 µM | significant dose-dependent suppression | enhancement | 99.9 ± 2.2% | effectively suppress ROS production in a dose-dependent manner | 97.2 ± 1% | potent dose-dependent suppression | significant dose-dependent suppression | significant dose-dependent suppression | significant dose-dependent suppression | potent dose-dependent suppression |  |
| NC(=O)c1ccncc1 [Compound 7, isonicotinamide] |  |  |  | > 200 µM | > 200 µM |  |  | 101 ± 1.9% |  | 98.4 ± 1.2% |  |  |  |  |  |  |
| O=C(CCNNC(=O)c1ccncc1)NCc1ccccc1 [Compound 1, nialamide, reference compound] |  |  |  | > 200 µM | > 200 µM |  |  | 102 ± 2.3% |  | 99.9 ± 1.2% |  |  |  |  |  | effectively inhibits |
| COCCC(=O)NCc1ccccc1 [Compound 4, 3-methoxy-N-benzylpropanamide] |  |  |  | 178 ± 2 µM | 161 ± 2 µM |  |  | 102 ± 2.2% |  | 97.6 ± 1.1% |  |  |  |  |  |  |
| NCCC(=O)NCc1ccccc1 [Compound 3, 3-amino-N-benzylpropanamide] |  |  |  | 170 ± 1.9 µM | 155 ± 1.9 µM |  |  | 102 ± 2% |  | 99.7 ± 1.2% |  |  |  |  |  |  |

Source: article PMC10966424 (Experimental and Therapeutic Medicine, 2024)
